{"source": "ChEMBL document CHEMBL4118021", "about": "“Studies of TAK1-centered polypharmacology with novel covalent TAK1 inhibitors” (Bioorg Med Chem, 2017)", "key": {"[1]": {"biological_target": "T1, Dual specificity mitogen-activated protein kinase kinase 3 (Homo sapiens) (UniProt P46734)", "T1 sequence (whole entry)": "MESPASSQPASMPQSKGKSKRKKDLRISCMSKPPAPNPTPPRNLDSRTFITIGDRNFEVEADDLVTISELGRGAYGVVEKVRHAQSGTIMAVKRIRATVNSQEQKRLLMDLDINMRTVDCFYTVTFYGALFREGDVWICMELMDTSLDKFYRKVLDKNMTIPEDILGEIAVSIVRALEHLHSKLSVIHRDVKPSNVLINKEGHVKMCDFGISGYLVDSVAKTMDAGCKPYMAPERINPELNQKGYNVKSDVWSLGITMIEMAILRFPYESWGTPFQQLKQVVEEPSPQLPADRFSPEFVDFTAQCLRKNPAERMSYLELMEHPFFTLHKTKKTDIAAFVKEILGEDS", "experiment": "Inhibition of full length human MEK3 (1 to 318 residues) expressed in mammalian expression system assessed as enzyme activity at 1 uM by KINOMEScan assay relative to control", "parameters": "scale not given: the % may be the effect or the level left", "outline": "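In vitro ATP-site competition binding assay (KinomeScan) across a panel of 456 kinases. Compound was tested at 1 and 10 μM. The read-out is the binding inhibition score relative to control.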"}, "[2]": {"biological_target": "Serine/threonine-protein kinase MARK1 (Homo sapiens) (UniProt Q9P0L2)", "sequence (Q9P0L2 whole entry, looked up)": "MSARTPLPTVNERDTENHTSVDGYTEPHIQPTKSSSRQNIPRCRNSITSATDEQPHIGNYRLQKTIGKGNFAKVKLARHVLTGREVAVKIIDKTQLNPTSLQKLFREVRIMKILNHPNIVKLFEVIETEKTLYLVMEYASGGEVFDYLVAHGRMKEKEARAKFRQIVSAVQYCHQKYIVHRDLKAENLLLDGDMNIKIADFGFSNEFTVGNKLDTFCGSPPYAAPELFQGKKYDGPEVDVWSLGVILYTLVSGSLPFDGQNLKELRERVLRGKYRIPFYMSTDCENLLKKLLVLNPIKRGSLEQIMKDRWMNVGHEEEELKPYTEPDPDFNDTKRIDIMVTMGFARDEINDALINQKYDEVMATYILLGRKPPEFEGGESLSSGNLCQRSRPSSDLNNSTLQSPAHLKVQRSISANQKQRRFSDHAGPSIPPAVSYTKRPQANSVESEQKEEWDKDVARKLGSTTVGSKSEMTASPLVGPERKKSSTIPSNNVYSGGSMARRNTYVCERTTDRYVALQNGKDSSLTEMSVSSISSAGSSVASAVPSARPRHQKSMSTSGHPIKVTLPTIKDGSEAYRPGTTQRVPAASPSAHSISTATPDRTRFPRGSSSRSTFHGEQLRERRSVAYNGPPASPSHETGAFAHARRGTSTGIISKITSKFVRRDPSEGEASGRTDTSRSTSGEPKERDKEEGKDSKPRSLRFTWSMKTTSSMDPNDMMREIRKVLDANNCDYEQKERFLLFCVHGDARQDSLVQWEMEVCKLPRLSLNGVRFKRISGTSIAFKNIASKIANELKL", "experiment": "Inhibition of MARK1 in human SKCO1 cells at 1 uM after 4 hrs using biotin labeled EVAVKIIDK probe by mass-spectrometric analysis relative to control", "assay_type": "cell-based"}, "[3]": {"biological_target": "Cytoplasmic dynein 1 intermediate chain 2 (Homo sapiens) (UniProt Q13409)", "sequence (Q13409 whole entry)": "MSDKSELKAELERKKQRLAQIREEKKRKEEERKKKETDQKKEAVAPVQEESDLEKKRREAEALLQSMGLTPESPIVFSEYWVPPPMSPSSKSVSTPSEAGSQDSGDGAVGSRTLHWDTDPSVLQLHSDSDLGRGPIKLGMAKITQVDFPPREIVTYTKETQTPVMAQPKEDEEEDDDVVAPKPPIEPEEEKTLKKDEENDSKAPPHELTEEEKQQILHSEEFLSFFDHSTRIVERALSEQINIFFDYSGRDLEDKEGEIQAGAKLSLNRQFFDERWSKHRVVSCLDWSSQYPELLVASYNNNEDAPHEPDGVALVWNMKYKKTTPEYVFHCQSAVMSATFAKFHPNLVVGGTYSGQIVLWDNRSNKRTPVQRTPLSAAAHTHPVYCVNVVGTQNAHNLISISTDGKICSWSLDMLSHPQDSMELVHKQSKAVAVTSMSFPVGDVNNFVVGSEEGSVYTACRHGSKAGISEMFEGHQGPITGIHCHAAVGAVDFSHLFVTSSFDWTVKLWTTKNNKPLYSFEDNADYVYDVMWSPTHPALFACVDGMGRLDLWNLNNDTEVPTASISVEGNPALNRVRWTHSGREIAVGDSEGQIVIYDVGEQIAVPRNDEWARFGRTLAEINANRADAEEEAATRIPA", "experiment": "Binding affinity to DYNC1I2 in human NCI-H23 cells at 1 uM by mass spectrometry based pull down assay", "assay_type": "cell-based"}, "[4]": {"biological_target": "NAD(P)H dehydrogenase [quinone] 1 (Homo sapiens) (UniProt P15559)", "sequence (P15559 whole entry)": "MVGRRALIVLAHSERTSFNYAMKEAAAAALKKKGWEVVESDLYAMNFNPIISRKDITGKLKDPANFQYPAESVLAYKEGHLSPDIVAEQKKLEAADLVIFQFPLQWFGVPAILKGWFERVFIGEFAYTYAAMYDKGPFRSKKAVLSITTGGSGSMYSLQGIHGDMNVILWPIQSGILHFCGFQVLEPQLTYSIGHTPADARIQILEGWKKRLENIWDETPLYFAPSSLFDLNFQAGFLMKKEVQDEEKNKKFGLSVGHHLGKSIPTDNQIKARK", "experiment": "Binding affinity to NQO1 in human NCI-H23 cells at 1 uM by mass spectrometry based pull down assay", "assay_type": "cell-based"}, "[5]": {"biological_target": "Glutathione S-transferase kappa 1 (Homo sapiens) (UniProt Q9Y2Q3)", "sequence (Q9Y2Q3 whole entry)": "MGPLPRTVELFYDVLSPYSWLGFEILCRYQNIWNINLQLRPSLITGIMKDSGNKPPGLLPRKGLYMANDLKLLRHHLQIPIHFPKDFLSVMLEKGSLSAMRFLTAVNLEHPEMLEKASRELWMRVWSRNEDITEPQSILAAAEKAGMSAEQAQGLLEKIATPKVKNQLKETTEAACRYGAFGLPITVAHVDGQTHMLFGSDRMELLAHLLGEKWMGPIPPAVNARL", "experiment": "Binding affinity to GSTK1 in human NCI-H23 cells at 1 uM by mass spectrometry based pull down assay", "assay_type": "cell-based"}, "[6]": {"biological_target": "80S Ribosome (Homo sapiens) (UniProt P08865+P42677+P62753+P15880+P23396+P61247+P62701+P22090+P46782+P62081+P62241+P46781+P46783+P62280+P25398+P62277+P62263+P62841+P62244+P62249+P08708+P62269+P39019+P60866+P63220+P62266+P62847+P62851+P62854+P62979+P62857+P62273+P62861+P39023+P36578+P46777+Q02878+P18124+P62424+P62917+P32969+P27635+P62906+P62913+P30050+P26373+P40429+P50914+P61313+P18621+Q07020+Q02543+P84098+P46778+P35268+P62829+P62750+P83731+P61254+P61353+P46776+P46779+P47914+P62888+P62899+P62910+P49207+P42766+P18077+Q9Y3U8+P83881+P61927+P61513+P63173+P62891+P62945+P05388+P05386)", "experiment": "Binding affinity to RPL28 in human NCI-H23 cells at 1 uM by mass spectrometry based pull down assay", "assay_type": "cell-based"}, "[7]": {"biological_target": "Coatomer subunit beta (Homo sapiens) (UniProt P53618)", "experiment": "Binding affinity to COPB1 in human NCI-H23 cells at 1 uM by mass spectrometry based pull down assay", "assay_type": "cell-based"}, "[8]": {"biological_target": "Dihydropyrimidinase-related protein 2 (Homo sapiens) (UniProt Q16555)", "experiment": "Binding affinity to DPYSL2 in human NCI-H23 cells at 1 uM by mass spectrometry based pull down assay", "assay_type": "cell-based"}, "[9]": {"biological_target": "V-type proton ATPase subunit B, brain isoform (Homo sapiens) (UniProt P21281)", "experiment": "Binding affinity to ATP6V1B2 in human NCI-H23 cells at 1 uM by mass spectrometry based pull down assay", "assay_type": "cell-based"}, "[10]": {"biological_target": "Acidic leucine-rich nuclear phosphoprotein 32 family member A (Homo sapiens) (UniProt P39687)", "sequence (P39687 whole entry)": "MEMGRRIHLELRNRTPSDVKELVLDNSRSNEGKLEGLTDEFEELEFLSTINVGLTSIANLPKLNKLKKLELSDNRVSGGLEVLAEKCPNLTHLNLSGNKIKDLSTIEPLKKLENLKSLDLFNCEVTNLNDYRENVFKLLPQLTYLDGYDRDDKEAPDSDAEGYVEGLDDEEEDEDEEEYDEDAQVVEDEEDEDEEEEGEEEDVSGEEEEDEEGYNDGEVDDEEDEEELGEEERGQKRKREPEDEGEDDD", "experiment": "Binding affinity to ANP32A in human NCI-H23 cells at 1 uM by mass spectrometry based pull down assay", "assay_type": "cell-based"}, "[11]": {"biological_target": "Trifunctional purine biosynthetic protein adenosine-3 (Homo sapiens) (UniProt P22102)", "sequence (P22102 whole entry)": "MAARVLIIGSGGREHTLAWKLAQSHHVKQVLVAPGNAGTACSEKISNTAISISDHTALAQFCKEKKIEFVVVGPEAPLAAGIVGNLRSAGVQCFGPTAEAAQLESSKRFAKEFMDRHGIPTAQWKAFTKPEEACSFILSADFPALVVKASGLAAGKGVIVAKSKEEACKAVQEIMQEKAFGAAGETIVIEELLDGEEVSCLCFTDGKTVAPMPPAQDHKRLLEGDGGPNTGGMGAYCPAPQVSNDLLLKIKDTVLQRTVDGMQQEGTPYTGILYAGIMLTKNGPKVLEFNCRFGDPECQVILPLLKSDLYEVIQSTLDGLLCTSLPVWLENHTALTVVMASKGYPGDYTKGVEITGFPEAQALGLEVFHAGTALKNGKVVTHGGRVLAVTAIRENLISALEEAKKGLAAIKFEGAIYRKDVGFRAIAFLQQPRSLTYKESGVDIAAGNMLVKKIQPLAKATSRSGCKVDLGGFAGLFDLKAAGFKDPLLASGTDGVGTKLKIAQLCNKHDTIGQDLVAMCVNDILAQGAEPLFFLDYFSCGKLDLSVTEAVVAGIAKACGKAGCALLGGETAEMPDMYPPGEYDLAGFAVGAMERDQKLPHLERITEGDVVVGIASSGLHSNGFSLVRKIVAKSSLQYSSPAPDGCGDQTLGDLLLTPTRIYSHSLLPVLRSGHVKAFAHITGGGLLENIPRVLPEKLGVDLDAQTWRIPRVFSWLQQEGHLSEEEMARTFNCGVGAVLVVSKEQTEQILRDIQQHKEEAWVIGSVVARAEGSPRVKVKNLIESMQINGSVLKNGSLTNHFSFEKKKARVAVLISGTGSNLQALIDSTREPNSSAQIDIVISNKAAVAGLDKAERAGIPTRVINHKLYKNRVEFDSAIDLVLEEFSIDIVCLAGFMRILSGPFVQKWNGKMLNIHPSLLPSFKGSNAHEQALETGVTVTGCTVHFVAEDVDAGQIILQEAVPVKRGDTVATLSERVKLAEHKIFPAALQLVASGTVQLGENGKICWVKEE", "experiment": "Binding affinity to GART in human NCI-H23 cells at 1 uM by mass spectrometry based pull down assay", "assay_type": "cell-based"}, "[12]": {"biological_target": "T2, Dual specificity mitogen-activated protein kinase kinase 7 (Homo sapiens) (UniProt O14733)", "T2 sequence (whole entry)": "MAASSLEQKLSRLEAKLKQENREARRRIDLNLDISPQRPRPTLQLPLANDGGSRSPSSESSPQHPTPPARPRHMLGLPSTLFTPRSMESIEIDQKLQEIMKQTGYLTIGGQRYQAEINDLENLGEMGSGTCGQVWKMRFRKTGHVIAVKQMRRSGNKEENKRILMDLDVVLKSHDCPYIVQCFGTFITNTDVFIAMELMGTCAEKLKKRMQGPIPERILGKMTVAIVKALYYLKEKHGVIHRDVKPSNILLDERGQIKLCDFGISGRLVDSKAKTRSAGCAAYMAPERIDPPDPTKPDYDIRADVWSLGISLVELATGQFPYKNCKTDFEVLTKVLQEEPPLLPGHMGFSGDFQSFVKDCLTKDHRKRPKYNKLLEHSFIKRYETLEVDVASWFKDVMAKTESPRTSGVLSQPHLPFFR", "experiment": "Binding affinity to MAP2K7 in human NCI-H23 cells at 1 uM by mass spectrometry based pull down assay", "assay_type": "cell-based"}, "[13]": {"biological_target": "Calponin-2 (Homo sapiens) (UniProt Q99439)", "sequence (Q99439 whole entry)": "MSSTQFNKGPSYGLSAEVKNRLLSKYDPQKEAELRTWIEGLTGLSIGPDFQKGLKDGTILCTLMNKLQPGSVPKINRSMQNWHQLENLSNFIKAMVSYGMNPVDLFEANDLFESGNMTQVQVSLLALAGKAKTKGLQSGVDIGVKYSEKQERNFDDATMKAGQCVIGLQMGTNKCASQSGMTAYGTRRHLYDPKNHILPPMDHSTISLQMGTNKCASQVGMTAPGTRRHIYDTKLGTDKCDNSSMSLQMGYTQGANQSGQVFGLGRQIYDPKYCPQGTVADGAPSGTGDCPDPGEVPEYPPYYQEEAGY", "experiment": "Binding affinity to CNN2 in human NCI-H23 cells at 1 uM by mass spectrometry based pull down assay", "assay_type": "cell-based"}, "[14]": {"biological_target": "Amidophosphoribosyltransferase (Homo sapiens) (UniProt Q06203)", "experiment": "Binding affinity to PPAT in human NCI-H23 cells at 1 uM by mass spectrometry based pull down assay", "assay_type": "cell-based"}, "[15]": {"biological_target": "Glutamate--cysteine ligase regulatory subunit (Homo sapiens) (UniProt P48507)", "sequence (P48507 whole entry)": "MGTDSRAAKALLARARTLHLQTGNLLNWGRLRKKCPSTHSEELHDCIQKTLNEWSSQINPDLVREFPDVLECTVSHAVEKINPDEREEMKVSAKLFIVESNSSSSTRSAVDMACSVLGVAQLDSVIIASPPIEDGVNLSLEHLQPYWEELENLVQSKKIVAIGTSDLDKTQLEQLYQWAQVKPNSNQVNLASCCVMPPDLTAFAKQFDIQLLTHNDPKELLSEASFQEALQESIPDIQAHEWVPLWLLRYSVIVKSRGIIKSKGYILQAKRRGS", "experiment": "Binding affinity to GCLM in human NCI-H358 cells at 1 uM by mass spectrometry based pull down assay", "assay_type": "cell-based"}, "[16]": {"biological_target": "Inosine-5'-monophosphate dehydrogenase 2 (Homo sapiens) (UniProt P12268)", "sequence (P12268 2-514 limits assumed)": "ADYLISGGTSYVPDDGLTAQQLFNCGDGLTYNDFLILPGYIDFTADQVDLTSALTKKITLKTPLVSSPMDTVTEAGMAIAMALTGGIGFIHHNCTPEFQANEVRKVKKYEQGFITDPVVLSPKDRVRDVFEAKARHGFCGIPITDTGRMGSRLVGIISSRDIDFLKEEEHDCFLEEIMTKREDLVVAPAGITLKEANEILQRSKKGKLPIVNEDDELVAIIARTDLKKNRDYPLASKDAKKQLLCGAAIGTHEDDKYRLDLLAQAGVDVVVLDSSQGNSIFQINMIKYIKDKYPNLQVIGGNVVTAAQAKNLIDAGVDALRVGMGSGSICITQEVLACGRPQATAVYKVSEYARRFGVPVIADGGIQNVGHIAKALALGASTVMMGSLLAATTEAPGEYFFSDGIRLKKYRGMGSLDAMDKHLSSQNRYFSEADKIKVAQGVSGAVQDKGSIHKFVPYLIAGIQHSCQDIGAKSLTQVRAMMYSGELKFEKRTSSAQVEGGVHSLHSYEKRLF", "experiment": "Binding affinity to IMPDH2 in human NCI-H358 cells at 1 uM by mass spectrometry based pull down assay", "assay_type": "cell-based"}, "[17]": {"biological_target": "Trafficking protein particle complex subunit 5 (Homo sapiens) (UniProt Q8IUR0)", "sequence (Q8IUR0 whole entry, one chain of several)": "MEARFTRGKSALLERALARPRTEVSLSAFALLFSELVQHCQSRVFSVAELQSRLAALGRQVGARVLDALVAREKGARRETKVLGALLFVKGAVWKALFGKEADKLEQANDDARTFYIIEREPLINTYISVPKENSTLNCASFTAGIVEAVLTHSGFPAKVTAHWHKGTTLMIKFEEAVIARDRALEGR", "experiment": "Binding affinity to TRAPPC5 in human NCI-H358 cells at 1 uM by mass spectrometry based pull down assay", "assay_type": "cell-based"}, "[18]": {"biological_target": "5'-AMP-activated protein kinase catalytic subunit alpha-1 (Homo sapiens) (UniProt Q13131)", "experiment": "Binding affinity to PRKAA1 in human NCI-H358 cells at 1 uM by mass spectrometry based pull down assay", "assay_type": "cell-based"}}, "note": "The source made the active and inactive calls. No cut-off for these calls is given here."}
{"smiles": "COc1cc(O)c2c(c1)/C=C/C[C@H](O)[C@H](O)C(=O)/C=C\\C[C@H](C)OC2=O", "values": [{"measurement": "Activity", "setting": "[1]", "result": 22, "unit": "%"}]}
{"smiles": "C=CC(=O)Nc1ccccc1Nc1nc(Nc2ccc(N3CCN(C)CC3)cc2)ncc1Cl", "values": [{"measurement": "inhibition", "setting": "[2]", "result": -5.7, "unit": "%"}]}
{"smiles": "C=CC(=O)Nc1ccccc1Nc1nc(Nc2ccc(N3CCN(CCOCCOCCOCCNC(=O)CCCC[C@@H]4SC[C@@H]5NC(=O)N[C@@H]54)CC3)cc2)ncc1Cl", "values": [{"measurement": "Activity", "setting": "[3]", "result": "Active"}, {"measurement": "Activity", "setting": "[4]", "result": "Active"}, {"measurement": "Activity", "setting": "[5]", "result": "Active"}, {"measurement": "Activity", "setting": "[6]", "result": "Active"}, {"measurement": "Activity", "setting": "[7]", "result": "Active"}, {"measurement": "Activity", "setting": "[8]", "result": "Active"}, {"measurement": "Activity", "setting": "[9]", "result": "Active"}, {"measurement": "Activity", "setting": "[10]", "result": "Active"}, {"measurement": "Activity", "setting": "[11]", "result": "Active"}, {"measurement": "Activity", "setting": "[12]", "result": "Active"}, {"measurement": "Activity", "setting": "[13]", "result": "Active"}, {"measurement": "Activity", "setting": "[14]", "result": "Active"}, {"measurement": "Activity", "setting": "[15]", "result": "Active"}, {"measurement": "Activity", "setting": "[16]", "result": "Active"}, {"measurement": "Activity", "setting": "[17]", "result": "Active"}, {"measurement": "Activity", "setting": "[18]", "result": "Active"}]}
